According to ChEMBL document CHEMBL2375239, “Improving the immunostimulatory potency of diethanolamine-containing lipid A mimics” (Bioorg Med Chem, 2013):
Activity calls are given as the source filed them. The rule behind the calls is not given here.

How the values were obtained:
Type in all cases: cell-based
Details in all cases: THP-1
[1] = biological target: T1, Toll-like receptor 4/MD-2 (Homo sapiens) (UniProt O00206+Q9Y6Y9); experiment: Agonist activity at TLR4/MD-2 receptor complex in human THP1 cells assessed as TNF-alpha release at 0.001 uM after 24 hrs by ELISA in presence of 0.1 uM of lipid IVa
Method in brief: (§1)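 THP-1 cells plated at 0.5 × 10⁶ cells/well in RPMI with 25 ng/mL PMA for 48 h. Adherent cells washed with PBS, held in serum-free RPMI 3 h, then stimulated 24 h with agonist plus increasing lipid IVa (dissolved in DMSO). Supernatant TNF-α and IL-1β measured by ELISA, A450 corrected at 540 nm. Duplicates; mean of two separate experiments.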

[2] = biological target: T1, Toll-like receptor 4/MD-2 (Homo sapiens); experiment: Agonist activity at TLR4/MD-2 receptor complex in human THP1 cells assessed as TNF-alpha release at 0.1 uM after 24 hrs by ELISA in presence of 0.5 uM of lipid IVa; method in brief: as §1
[3] = biological target: T1, Toll-like receptor 4/MD-2 (Homo sapiens); experiment: Agonist activity at TLR4/MD-2 receptor complex in human THP1 cells assessed as IL-1beta release at 10^-4 uM after 24 hrs by ELISA
Method in brief: (§2)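 Mimics reconstituted in 20% DMSO/PBS with brief sonication, fresh aliquot per experiment, final DMSO ≤0.5%. THP-1 cells differentiated 48 h with 25 ng/mL PMA, washed, serum-starved 3 h. Stimulated 24 h across 10⁻⁴–10 µM. Supernatant TNF-α, IL-6 or IL-1β read by ELISA (450 nm, 540 nm correction). Duplicates; mean of two experiments.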

[4] = biological target: T1, Toll-like receptor 4/MD-2 (Homo sapiens); experiment: Agonist activity at TLR4/MD-2 receptor complex in human THP1 cells assessed as IL-1beta release at 0.001 uM after 24 hrs by ELISA in presence of lipid IVa in presence of 0.1 uM of lipid IVa; method in brief: as §1
[5] = biological target: T1, Toll-like receptor 4/MD-2 (Homo sapiens); experiment: Agonist activity at TLR4/MD-2 receptor complex in human THP1 cells assessed as IL-1beta release at 10 uM after 24 hrs by ELISA; method in brief: as §2
[6] = biological target: T1, Toll-like receptor 4/MD-2 (Homo sapiens); experiment: Agonist activity at TLR4/MD-2 receptor complex in human THP1 cells assessed as IL-1beta release at 0.1 uM after 24 hrs by ELISA in presence of lipid IVa in presence of 0.5 uM of lipid IVa; method in brief: as §1
[7] = biological target: T1, Toll-like receptor 4/MD-2 (Homo sapiens); experiment: Agonist activity at TLR4/MD-2 receptor complex in human THP1 cells assessed as IL-1beta release at 10^-3 uM after 24 hrs by ELISA; method in brief: as §2
[8] = biological target: T1, Toll-like receptor 4/MD-2 (Homo sapiens); experiment: Agonist activity at TLR4/MD-2 receptor complex in human THP1 cells assessed as TNF-alpha release at 10^-3 uM after 24 hrs by ELISA; method in brief: as §2
[9] = biological target: T1, Toll-like receptor 4/MD-2 (Homo sapiens); experiment: Agonist activity at TLR4/MD-2 receptor complex in human THP1 cells assessed as IL-6 release at 10 uM after 24 hrs by ELISA; method in brief: as §2
[10] = biological target: T1, Toll-like receptor 4/MD-2 (Homo sapiens); experiment: Agonist activity at TLR4/MD-2 receptor complex in human THP1 cells assessed as TNF-alpha release at 0.1 uM after 24 hrs by ELISA in presence of 0.1 uM of lipid IVa; method in brief: as §1
[11] = biological target: T1, Toll-like receptor 4/MD-2 (Homo sapiens); experiment: Agonist activity at TLR4/MD-2 receptor complex in human THP1 cells assessed as IL-6 release at 0.1 uM to 1 uM after 24 hrs by ELISA; method in brief: as §2
[12] = biological target: T1, Toll-like receptor 4/MD-2 (Homo sapiens); experiment: Agonist activity at TLR4/MD-2 receptor complex in human THP1 cells assessed as IL-1beta release at 0.1 uM after 24 hrs by ELISA in presence of lipid IVa in presence of 0.1 uM of lipid IVa; method in brief: as §1
[13] = biological target: T1, Toll-like receptor 4/MD-2 (Homo sapiens); experiment: Agonist activity at TLR4/MD-2 receptor complex in human THP1 cells assessed as IL-1beta release at 0.1 uM to 1 uM after 24 hrs by ELISA; method in brief: as §2
[14] = biological target: T1, Toll-like receptor 4/MD-2 (Homo sapiens); experiment: Agonist activity at TLR4/MD-2 receptor complex in human THP1 cells assessed as TNF-alpha release at 0.1 uM to 1 uM after 24 hrs by ELISA; method in brief: as §2
[15] = biological target: T1, Toll-like receptor 4/MD-2 (Homo sapiens); experiment: Agonist activity at TLR4/MD-2 receptor complex in human THP1 cells assessed as TNF-alpha release at 10 uM after 24 hrs by ELISA; method in brief: as §2

Row | Activity [1] | Activity [2] | Activity [3] | Activity [4] | Activity [5] | Activity [6] | Activity [7] | Activity [8] | Activity [9] | Activity [10] | Activity [11] | Activity [12] | Activity [13] | Activity [14] | Activity [15] | Structure (SMILES)
1 | Active | inactive | Active | Active | Active | Active | Active | Active | Active | Active | Active | Active | Active | Active | Active | CCCCCCCCCCCCCC(=O)O[C@H](CCCCCCCCCCC)CC(=O)N[C@H]1[C@H](OCCN(CC(=O)O)C(=O)C[C@@H](CCCCCCCCCCC)OC(=O)CCCCCCCCCCCCC)O[C@H](CO)[C@@H](OP(=O)(O)O)[C@@H]1OC(=O)C[C@@H](CCCCCCCCCCC)OC(=O)CCCCCCCCCCCCC
2 |  |  |  |  | Active |  | Active | Active | Active |  | Active |  | Active | Active | Active | CCCCCCCCCCCCCC(=O)O[C@H](CCCCCCCCCCC)CC(=O)N[C@H]1[C@H](OCCN(CCOP(=O)(O)O)C(=O)C[C@@H](CCCCCCCCCCC)OC(=O)CCCCCCCCCCCCC)O[C@H](CO)[C@@H](OP(=O)(O)O)[C@@H]1OC(=O)C[C@@H](CCCCCCCCCCC)OC(=O)CCCCCCCCCCCCC
3 |  |  |  |  | Active |  | Active | Active | Active |  | Active |  | Active | Active | Active | CCCCCCCCCCCCCC(=O)O[C@H](CCCCCCCCCCC)CC(=O)N[C@H]1[C@H](OCCN(CCO)C(=O)C[C@@H](CCCCCCCCCCC)OC(=O)CCCCCCCCCCCCC)O[C@H](CO)[C@@H](OP(=O)(O)O)[C@@H]1OC(=O)C[C@@H](CCCCCCCCCCC)OC(=O)CCCCCCCCCCCCC
